Assay results published in ChEMBL document CHEMBL5696442, “Discovery of type II inhibitors of TGFβ-activated kinase 1 (TAK1) and mitogen-activated protein kinase kinase kinase kinase 2 (MAP4K2)” (J Med Chem, 2015).

Key:
[1] = molecular target: T1, Mitogen-activated protein kinase kinase kinase kinase 2 (Homo sapiens) (UniProt Q12851); assay: Inhibition of MAP4K2 Lys1 labeling site in human Huh-7 cell lysate at 1 uM by KiNativ Profiling analysis relative to control; type: subcellular
T1 sequence (whole entry): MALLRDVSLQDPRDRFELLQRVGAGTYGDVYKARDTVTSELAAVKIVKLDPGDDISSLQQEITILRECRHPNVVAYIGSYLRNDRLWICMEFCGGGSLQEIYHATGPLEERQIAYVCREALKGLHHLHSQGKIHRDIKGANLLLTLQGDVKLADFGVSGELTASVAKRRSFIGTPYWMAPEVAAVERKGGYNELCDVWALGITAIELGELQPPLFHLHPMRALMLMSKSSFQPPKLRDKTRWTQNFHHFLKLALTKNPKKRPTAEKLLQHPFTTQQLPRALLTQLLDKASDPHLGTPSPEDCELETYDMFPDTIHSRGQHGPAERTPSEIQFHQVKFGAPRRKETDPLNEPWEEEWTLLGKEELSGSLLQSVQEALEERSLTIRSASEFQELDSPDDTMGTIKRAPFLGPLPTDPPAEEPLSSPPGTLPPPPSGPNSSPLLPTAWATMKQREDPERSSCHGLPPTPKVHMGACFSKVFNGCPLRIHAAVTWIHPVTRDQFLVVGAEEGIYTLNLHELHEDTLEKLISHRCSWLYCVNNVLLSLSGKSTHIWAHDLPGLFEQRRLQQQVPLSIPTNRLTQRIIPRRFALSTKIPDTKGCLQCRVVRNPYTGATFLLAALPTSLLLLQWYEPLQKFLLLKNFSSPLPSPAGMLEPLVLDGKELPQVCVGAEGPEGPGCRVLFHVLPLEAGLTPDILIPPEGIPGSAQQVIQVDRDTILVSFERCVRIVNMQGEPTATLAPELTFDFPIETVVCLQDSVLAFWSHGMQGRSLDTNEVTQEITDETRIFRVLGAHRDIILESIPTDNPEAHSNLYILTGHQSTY

[2] = molecular target: Protein kinase C beta type (Homo sapiens) (UniProt P05771); assay: Inhibition of PKCb Lys2 labeling site in human A-375 cells at 0.05 uM by KiNativ Profiling analysis relative to control; type: cell-based
[3] = molecular target: Serine/threonine-protein kinase SIK3 (Homo sapiens) (UniProt Q9Y2K2); assay: Inhibition of QSK Lys2 labeling site in human A-375 cells at 5 uM by KiNativ Profiling analysis relative to control; type: cell-based
[4] = molecular target: Cyclin-dependent kinase 11B (Homo sapiens) (UniProt P21127); assay: Inhibition of PITSLRE Lys2 labeling site in human A-375 cells at 5 uM by KiNativ Profiling analysis relative to control; type: cell-based
[5] = molecular target: Calcium/calmodulin-dependent protein kinase type II subunit gamma (Homo sapiens) (UniProt Q13555); assay: Inhibition of CaMK2g Lys1 labeling site harbouring TSTQEYAAKIINTK in human A-375 cells at 0.5 uM by KiNativ Profiling analysis relative to control; type: cell-based
Procedure, shortened: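 Live A375 melanoma cells were treated with compound at 5 or 0.5 μM. The cells were then lysed, and the lysates were labeled with a lysine-reactive ATP or ADP-biotin acyl probe (KiNativ). Inhibition is the compound's protection of each kinase labeling-site peptide from probe labeling, relative to untreated control.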

[6] = molecular target: T2, Serine/threonine-protein kinase LATS2 (Homo sapiens) (UniProt Q9NRM7); assay: Inhibition of LATS2 Lys2 labeling site in human A-375 cells at 0.5 uM by KiNativ Profiling analysis relative to control; type: cell-based
T2 sequence (whole entry): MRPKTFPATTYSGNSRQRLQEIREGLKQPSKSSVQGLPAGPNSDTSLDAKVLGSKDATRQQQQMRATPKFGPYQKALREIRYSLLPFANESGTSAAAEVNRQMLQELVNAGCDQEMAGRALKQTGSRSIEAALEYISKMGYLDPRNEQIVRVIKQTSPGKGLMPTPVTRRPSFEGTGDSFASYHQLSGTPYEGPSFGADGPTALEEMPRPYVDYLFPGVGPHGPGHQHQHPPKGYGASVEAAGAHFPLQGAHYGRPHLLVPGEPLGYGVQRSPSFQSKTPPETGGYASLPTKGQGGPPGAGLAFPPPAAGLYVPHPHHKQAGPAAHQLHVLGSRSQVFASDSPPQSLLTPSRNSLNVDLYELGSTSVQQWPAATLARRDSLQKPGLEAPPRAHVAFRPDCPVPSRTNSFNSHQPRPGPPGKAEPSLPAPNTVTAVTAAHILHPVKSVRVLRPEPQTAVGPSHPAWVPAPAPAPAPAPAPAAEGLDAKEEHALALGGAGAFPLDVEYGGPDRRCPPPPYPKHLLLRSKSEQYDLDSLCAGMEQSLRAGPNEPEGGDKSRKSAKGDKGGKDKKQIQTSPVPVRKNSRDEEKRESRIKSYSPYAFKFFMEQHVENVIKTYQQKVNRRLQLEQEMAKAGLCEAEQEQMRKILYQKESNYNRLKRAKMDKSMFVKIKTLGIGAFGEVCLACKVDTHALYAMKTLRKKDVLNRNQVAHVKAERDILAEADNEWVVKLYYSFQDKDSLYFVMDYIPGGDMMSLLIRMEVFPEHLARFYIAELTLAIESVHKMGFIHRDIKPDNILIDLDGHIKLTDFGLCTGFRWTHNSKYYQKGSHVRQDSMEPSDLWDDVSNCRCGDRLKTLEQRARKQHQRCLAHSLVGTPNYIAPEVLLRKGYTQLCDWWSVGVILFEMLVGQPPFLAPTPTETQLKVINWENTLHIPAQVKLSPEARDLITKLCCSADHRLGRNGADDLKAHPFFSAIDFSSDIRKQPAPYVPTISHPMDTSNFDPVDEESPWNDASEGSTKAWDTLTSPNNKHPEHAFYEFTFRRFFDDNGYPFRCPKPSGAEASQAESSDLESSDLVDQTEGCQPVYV

[7] = molecular target: Cyclin-dependent kinase 18 (Homo sapiens) (UniProt Q07002); assay: Inhibition of PCTAIRE3 Lys1 labeling site harbouring SKLTENLVALKEIRLEHEEGAPCTAIR in human A-375 cells at 0.5 uM by KiNativ Profiling analysis relative to control; type: cell-based
Procedure, shortened: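 Live A375 melanoma cells were treated with compound at 5 or 0.5 μM, then lysed. Lysates were labeled with a lysine-reactive ATP or ADP-biotin probe. Read-out was the compound's protection of kinase labeling sites from probe labeling (KiNativ).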

[8] = Inhibition of KHS1 Lys1 labeling site in human A-375 cells at 0.05 uM by KiNativ Profiling analysis relative to control; settings: condition cancer
[9] = molecular target: Tyrosine-protein kinase ABL2 (Homo sapiens, UniProt P42684); assay: Inhibition of ARG ACT labeling site in human A-375 cells at 0.5 uM by KiNativ Profiling analysis relative to control; type: cell-based
Procedure, shortened: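 Intact A375 melanoma cells were treated with compound at 5 or 0.5 μM, then lysed. Lysate kinases were labeled with a lysine-reactive ATP or ADP-biotin probe (KiNativ). Inhibition is read as protection of each kinase labeling site from probe labeling.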

[10] = molecular target: RAC-beta serine/threonine-protein kinase (Homo sapiens) (UniProt P31751); assay: Inhibition of AKT2 ATP Loop labeling site in human A-375 cells at 0.05 uM by KiNativ Profiling analysis relative to control; type: cell-based
RAC-beta serine/threonine-protein kinase (Homo sapiens), sequence (P31751 whole entry): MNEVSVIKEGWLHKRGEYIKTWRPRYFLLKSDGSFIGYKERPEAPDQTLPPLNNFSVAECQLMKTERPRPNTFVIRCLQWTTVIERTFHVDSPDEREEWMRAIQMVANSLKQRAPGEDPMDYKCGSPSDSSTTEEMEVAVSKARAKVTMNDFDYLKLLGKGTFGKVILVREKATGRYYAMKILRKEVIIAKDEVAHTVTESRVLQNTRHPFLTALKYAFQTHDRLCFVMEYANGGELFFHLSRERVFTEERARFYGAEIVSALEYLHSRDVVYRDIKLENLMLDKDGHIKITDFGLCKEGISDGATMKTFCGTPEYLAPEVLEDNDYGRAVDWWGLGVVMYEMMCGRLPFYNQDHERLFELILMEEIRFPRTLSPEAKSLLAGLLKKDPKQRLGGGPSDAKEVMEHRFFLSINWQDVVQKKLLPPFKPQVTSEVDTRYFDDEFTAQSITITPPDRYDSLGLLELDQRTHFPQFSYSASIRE

Serine/threonine-protein kinase SIK3 (Homo sapiens), sequence (Q9Y2K2 whole entry, looked up): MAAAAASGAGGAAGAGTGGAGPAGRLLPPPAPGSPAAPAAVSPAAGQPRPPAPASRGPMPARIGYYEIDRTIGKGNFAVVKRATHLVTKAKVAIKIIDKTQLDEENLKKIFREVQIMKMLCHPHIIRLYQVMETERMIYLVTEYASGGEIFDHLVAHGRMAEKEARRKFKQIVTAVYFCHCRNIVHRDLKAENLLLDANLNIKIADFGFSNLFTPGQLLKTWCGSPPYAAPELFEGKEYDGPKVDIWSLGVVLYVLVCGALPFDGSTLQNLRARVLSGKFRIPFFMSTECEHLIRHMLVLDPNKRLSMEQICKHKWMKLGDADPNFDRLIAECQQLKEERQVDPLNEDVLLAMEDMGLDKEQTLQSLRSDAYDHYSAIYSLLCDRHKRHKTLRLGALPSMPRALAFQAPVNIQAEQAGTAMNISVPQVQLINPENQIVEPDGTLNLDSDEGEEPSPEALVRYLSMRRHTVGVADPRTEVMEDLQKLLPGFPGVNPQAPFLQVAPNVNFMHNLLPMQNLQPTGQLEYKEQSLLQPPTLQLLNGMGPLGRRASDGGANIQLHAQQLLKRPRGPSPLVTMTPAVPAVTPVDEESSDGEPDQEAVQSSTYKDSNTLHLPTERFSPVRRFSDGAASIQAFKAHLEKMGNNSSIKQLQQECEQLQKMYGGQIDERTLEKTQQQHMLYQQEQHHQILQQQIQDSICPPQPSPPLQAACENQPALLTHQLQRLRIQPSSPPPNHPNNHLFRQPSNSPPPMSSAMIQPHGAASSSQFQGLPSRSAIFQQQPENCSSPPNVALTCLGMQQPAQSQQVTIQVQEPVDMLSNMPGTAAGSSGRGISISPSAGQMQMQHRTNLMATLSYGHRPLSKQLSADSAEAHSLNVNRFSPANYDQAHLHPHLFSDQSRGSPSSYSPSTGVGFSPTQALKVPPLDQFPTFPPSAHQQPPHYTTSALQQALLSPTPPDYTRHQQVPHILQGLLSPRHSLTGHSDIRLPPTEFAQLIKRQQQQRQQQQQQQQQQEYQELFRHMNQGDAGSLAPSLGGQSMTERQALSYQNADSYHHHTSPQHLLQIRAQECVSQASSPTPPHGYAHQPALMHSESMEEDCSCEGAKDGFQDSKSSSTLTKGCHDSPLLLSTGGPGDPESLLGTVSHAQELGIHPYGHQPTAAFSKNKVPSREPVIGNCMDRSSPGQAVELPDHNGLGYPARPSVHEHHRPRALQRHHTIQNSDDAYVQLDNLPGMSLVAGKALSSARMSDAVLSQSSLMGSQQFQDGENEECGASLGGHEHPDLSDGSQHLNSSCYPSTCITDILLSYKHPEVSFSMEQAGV
Calcium/calmodulin-dependent protein kinase type II subunit gamma (Homo sapiens), sequence (Q13555 whole entry): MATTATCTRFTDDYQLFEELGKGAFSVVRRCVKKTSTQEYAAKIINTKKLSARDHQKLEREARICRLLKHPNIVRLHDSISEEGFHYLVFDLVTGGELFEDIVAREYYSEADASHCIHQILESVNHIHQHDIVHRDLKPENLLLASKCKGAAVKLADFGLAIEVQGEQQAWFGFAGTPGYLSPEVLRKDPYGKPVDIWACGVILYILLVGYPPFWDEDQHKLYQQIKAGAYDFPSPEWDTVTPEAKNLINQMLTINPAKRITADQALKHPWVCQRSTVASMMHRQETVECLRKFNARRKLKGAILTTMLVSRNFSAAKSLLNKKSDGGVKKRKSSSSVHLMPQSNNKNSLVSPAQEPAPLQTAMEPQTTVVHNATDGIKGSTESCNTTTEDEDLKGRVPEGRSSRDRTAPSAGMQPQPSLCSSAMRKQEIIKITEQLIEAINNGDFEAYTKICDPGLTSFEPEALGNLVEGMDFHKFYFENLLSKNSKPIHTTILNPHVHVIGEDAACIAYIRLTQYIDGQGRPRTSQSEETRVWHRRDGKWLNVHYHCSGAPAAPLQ
Tyrosine-protein kinase ABL2, sequence (P42684 whole entry): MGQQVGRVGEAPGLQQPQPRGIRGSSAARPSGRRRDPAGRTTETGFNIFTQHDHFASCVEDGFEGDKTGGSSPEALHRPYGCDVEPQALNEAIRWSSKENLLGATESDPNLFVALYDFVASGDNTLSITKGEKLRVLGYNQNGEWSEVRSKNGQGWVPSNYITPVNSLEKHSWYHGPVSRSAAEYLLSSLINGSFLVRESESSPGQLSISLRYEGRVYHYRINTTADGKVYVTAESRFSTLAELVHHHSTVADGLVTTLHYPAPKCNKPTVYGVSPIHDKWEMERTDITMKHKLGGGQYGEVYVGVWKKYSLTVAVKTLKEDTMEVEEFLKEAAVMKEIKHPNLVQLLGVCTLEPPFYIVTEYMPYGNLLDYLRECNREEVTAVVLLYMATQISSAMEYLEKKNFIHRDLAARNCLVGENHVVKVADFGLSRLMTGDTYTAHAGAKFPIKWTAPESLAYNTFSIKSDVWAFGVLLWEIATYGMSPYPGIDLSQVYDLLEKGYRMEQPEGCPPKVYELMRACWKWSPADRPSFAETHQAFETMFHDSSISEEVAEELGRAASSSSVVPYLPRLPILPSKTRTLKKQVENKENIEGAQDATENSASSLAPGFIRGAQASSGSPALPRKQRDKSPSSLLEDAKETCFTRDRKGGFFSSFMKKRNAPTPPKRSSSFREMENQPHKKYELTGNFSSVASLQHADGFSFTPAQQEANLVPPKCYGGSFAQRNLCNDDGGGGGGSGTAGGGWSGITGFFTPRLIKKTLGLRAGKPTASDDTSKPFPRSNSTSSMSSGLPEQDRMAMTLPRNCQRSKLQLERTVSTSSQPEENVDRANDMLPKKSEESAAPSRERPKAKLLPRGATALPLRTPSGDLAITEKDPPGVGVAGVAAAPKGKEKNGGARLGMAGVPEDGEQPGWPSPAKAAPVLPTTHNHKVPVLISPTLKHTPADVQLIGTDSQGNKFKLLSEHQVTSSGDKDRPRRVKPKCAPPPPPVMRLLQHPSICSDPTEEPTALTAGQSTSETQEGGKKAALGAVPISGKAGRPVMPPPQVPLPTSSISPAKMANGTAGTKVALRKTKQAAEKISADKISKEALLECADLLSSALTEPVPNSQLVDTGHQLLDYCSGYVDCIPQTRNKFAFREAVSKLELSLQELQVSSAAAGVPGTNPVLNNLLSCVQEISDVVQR
Cyclin-dependent kinase 18 (Homo sapiens), sequence (Q07002 whole entry): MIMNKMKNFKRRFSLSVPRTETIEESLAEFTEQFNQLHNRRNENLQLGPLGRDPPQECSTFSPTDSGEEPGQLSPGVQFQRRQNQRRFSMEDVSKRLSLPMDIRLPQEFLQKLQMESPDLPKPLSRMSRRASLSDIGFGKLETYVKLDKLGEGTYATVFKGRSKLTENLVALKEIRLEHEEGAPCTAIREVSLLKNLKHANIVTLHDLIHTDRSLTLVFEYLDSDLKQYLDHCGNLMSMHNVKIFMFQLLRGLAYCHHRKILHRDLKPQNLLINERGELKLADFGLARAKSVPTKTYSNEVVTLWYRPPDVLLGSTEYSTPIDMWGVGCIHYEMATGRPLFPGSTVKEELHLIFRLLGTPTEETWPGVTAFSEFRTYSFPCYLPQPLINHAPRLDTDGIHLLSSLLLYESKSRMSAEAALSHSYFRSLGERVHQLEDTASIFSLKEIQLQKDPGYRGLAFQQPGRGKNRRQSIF
Protein kinase C beta type (Homo sapiens), sequence (P05771 2-671 limits assumed): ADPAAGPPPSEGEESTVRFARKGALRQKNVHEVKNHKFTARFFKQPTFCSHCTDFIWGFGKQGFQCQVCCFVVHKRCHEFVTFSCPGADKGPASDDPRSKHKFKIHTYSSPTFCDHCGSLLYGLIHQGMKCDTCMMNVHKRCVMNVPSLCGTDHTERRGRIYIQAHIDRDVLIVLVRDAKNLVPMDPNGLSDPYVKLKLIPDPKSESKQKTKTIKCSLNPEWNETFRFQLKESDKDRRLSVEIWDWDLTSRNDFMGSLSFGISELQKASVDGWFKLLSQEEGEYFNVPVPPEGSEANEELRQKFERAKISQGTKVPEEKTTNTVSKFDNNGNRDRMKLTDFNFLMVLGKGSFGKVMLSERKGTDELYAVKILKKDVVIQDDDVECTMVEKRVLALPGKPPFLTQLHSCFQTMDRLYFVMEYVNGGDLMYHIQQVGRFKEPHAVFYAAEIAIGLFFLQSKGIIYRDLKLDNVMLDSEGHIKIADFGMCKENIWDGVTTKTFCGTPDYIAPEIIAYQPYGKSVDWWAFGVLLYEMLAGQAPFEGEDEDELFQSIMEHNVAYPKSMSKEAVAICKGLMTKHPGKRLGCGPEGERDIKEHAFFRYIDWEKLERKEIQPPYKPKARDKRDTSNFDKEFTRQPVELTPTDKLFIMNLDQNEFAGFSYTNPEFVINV

Structure (SMILES)	inhibition [1]	inhibition [2]	inhibition [3]	inhibition [4]	inhibition [5]	inhibition [6]	inhibition [7]	inhibition at 0.05 µM [8]	inhibition [9]	inhibition [10]
CNc1cc(Oc2cc(C(=O)Nc3cc(-n4cnc(C)c4)cc(C(F)(F)F)c3)ccc2C)ncn1	79.7%									
CCN1CCN(Cc2ccc(NC(=O)c3ccc(C)c(Oc4ccnc5[nH]ccc45)c3)cc2C(F)(F)F)CC1		45.3%	29.6%	6.3%	19.2%	12.6%	6.9%	14.9%	> 95%	-3.9%
CCN1CCN(Cc2ccc(NC(=O)c3ccc(C)c(/C=C/c4cnc5[nH]ccc5c4OC)c3)cc2C(F)(F)F)CC1		58%	28.6%	-9.5%	34.3%	6.4%	2.4%	29.4%	> 98%	20.9%
CNc1cc(Oc2cc(C(=O)Nc3cc(N4CCN(C)CC4)cc(C(F)(F)F)c3)ccc2C)ncn1	85.3%									
